Data from article PMC9122571 (RSC Advances, 2020).

Columns and labels:
A549 cells [1] = assay: In vitro cytotoxicity, MTT assay; type: cell-based, human; details: 48 h
Outline: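 A549 cells (DMEM, 10% FBS, penicillin/streptomycin, 37 °C, 5% CO2) seeded at 5 × 10³ per well and left overnight. Exposed 48 h to test compound at 6.25–200 μM. MTT (0.5 mg mL−1 in DMEM) added for 4 h; formazan dissolved in DMSO; A490 read. Viability taken as % of (ODtest − ODblank)/(ODcontrol − ODblank); means ± SD.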

[2] = DPPH radical scavenging assay
Outline: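 Test compound dissolved in DMSO and diluted in ethanol; a series of concentrations mixed with 2 mL DPPH solution (3.94 mg per 100 mL anhydrous ethanol). Kept 30 min at room temperature in the dark, then A519 read. Scavenging calculated as % of (Acontrol − Asample)/Acontrol. Vitamin C served as reference.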

A549 cells [3] = assay: Cell viability after H2O2 induced oxidative stress; type: cell-based, human; details: A549, 24 h pretreatment at 3.125–100 μM, then 800 μM H2O2 for 4 h
Outline: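 A549 cells in DMEM with 10% FBS and penicillin/streptomycin at 37 °C, 5% CO2, pretreated with test compound for 24 h, then given 800 μM H2O2 for 4 h. Untreated and H2O2-only groups run alongside. Viability by MTT (0.5 mg mL−1, 4 h, DMSO solubilisation, A490) as % of (ODtest − ODblank)/(ODcontrol − ODblank). n = 4; ANOVA with LSD post hoc test.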

SMILES | viability of A549 cells (A549 cells [1]; concentration ≤200 μM) | free radical scavenging effect compared with vitamin C [2] | also measured
CC(=O)Oc1ccc(/C=C\C(=O)Nc2ccc(S(=O)(=O)Nc3ncccn3)cc2)cc1OC(C)=O [ACASDZ, (Z)-4-(3-Oxo-3-(4-(N-pyrimidin-2ylsulfamoyl)phenylamino)prop-1-enyl)-1,2-phenylene diacetate] | not significantly decreased | – | –
O=C(/C=C\c1ccc(O)c(O)c1)Nc1ccc(S(=O)(=O)Nc2ncccn2)cc1 [CASDZ, (Z)-3-(3,4-Dihydroxyphenyl)-N-(4-(N-pyrimidin-2-ylsulfamoyl)phenyl)acrylamide] | not significantly decreased | higher | growth of A549 cells (A549 cells [1]; concentration of 200 μM): significantly inhibits
COc1cnc(NS(=O)(=O)c2ccc(NC(=O)/C=C\c3ccc(O)c(O)c3)cc2)nc1 [CASMD, (Z)-3-(3,4-Dihydroxyphenyl)-N-(4-(N-(5-methoxypyrimidin-2-yl)sulfamoyl)phenyl)acrylamide] | not significantly decreased | higher | viability of A549 cells (A549 cells [1]; concentration ≤100 μM): not significantly decreased
O=C(O)/C=C/c1ccc(O)c(O)c1 [Caffeic acid] | – | – | prevention of 800 μM H2O2 induced decrease in cell viability (A549 cells [3]): could not prevent
COc1cnc(NS(=O)(=O)c2ccc(NC(=O)/C=C\c3ccc(OC(C)=O)c(OC(C)=O)c3)cc2)nc1 [ACASMD, (Z)-4-(3-(4-(N-(5-Methoxypyrimidin-2yl)sulfamoyl)phenylamino)-3-oxoprop-1-enyl)-1,2-phenylene diacetate] | not significantly decreased | – | –
CC(=O)Oc1ccc(/C=C\C(=O)Nc2ccc(S(N)(=O)=O)cc2)cc1OC(C)=O [ACASN, (Z)-4-(3-Oxo-3-(4-sulfamoylphenylamino)prop-1-enyl)-1,2-phenylene diacetate] | not significantly decreased | – | –
O=C1O[C@H]([C@@H](O)CO)C(O)=C1O [Vitamin C] | – | – | prevention of 800 μM H2O2 induced decrease in cell viability (A549 cells [3]): could not prevent
NS(=O)(=O)c1ccc(NC(=O)/C=C\c2ccc(O)c(O)c2)cc1 [CASN, (Z)-3-(3,4-Dihydroxyphenyl)-N-(4-sulfamoylphenyl)acrylamide] | not significantly decreased | higher | –
